Test results as given in ChEMBL document CHEMBL1125138, “1,3-Dialkyl-3-acyltriazenes, a novel class of antineoplastic alkylating agents” (J Med Chem, 1990).

What was measured:
NCI-H522 (Homo sapiens) = experiment: Evaluated for the inhibitory concentration required to cause growth inhibition of H522 cell line of lung using the Microculture Tetrazolium (MTT) Cytotoxicity Assay
MX1 [1] = experiment: Evaluated in vivo for antineoplastic activity against MX-1 mammary carcinoma tumor xenograft in nude mice after administering intra peritoneally 3 injections at a dose of 400 mg/kg; assay type: functional, Homo sapiens
Procedure, shortened: (§1)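 Nude mice bearing tumor xenografts, run through the NCI Developmental Therapeutics Program. Compound given ip as three injections at 4-day intervals for MX-1 mammary, LX-1 lung and LOX melanoma. Activity read out as % T/C.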

DOD-1 = experiment: Evaluated for the inhibitory concentration required to cause growth inhibition of DOD-1 breast cell line using the MTT Cytotoxicity Assay; assay type: functional, cell-based; conditions: Homo sapiens
Procedure, shortened: (§2)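 MTT microculture tetrazolium growth assay on human cell lines and normal fibroblasts. Cells seeded at 1000 cells/well, with compound added 24 h after plating. Cultures then incubated a further 6 days at 37 °C before MTT read-out of growth versus untreated cells.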

A549 = experiment: Evaluated for the inhibitory concentration required to cause growth inhibition of A549Rem- cell line of lung using the MTT Cytotoxicity Assay; assay type: functional, cell-based; conditions: Homo sapiens
Procedure, shortened: as §2

WiDr = experiment: Evaluated for the inhibitory concentration required to cause growth inhibition of WiDR colon cell line using the MTT Cytotoxicity Assay; assay type: functional, cell-based; conditions: Homo sapiens
Procedure, shortened: (§3)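 MTT cell-growth assay in human cell lines: cells harvested and seeded at 1000 cells/well in 96-well plates. Compound added after 24 h, then cultures incubated a further 6 days at 37 °C. Growth measured with and without agent.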

Malme-3M = experiment: Evaluated for the inhibitory concentration required to cause growth inhibition of MALME-3M melanoma cell line using the MTT Cytotoxicity Assay; assay type: functional, cell-based; conditions: Homo sapiens
Procedure, shortened: as §2

CCD 19Lu = experiment: Evaluated for the inhibitory concentration required to cause growth inhibition of CCD-19Lu fibroblasts cell line using the MTT Cytotoxicity Assay; assay type: functional, cell-based; conditions: Homo sapiens
Procedure, shortened: as §2

OVCAR-4 = experiment: Evaluated for the inhibitory concentration required to cause growth inhibition of OVCAR-4 ovarian cell line using the MTT Cytotoxicity Assay; assay type: functional, cell-based; conditions: Homo sapiens
Procedure, shortened: as §2

A 172 = experiment: Evaluated for the inhibitory concentration required to cause growth inhibition of A172Mer- cell line of central nervous system (CNS) using the MTT Cytotoxicity Assay; assay type: functional, cell-based; conditions: Homo sapiens
Procedure, shortened: as §2

MCF7 = experiment: Evaluated for the inhibitory concentration required to cause growth inhibition of MCF-7 breast cell line using the MTT Cytotoxicity Assay; assay type: functional, cell-based; conditions: Homo sapiens
Procedure, shortened: as §2

[2] = system: MAR BEL fibroblasts cell line; experiment: Evaluated for the inhibitory concentration required to cause growth inhibition of MAR BEL fibroblasts cell line using the MTT Cytotoxicity Assay; assay type: functional, cell-based; conditions: Homo sapiens
Procedure, shortened: as §2

A673 = experiment: Evaluated for the inhibitory concentration required to cause growth inhibition of A673Mer+ sarcoma cell line using the MTT Cytotoxicity Assay; assay type: functional, cell-based; conditions: Homo sapiens
Procedure, shortened: as §2

A704 = experiment: Evaluated for the inhibitory concentration required to cause growth inhibition of A704Rem- renal cell line using the MTT Cytotoxicity Assay; assay type: functional, cell-based; conditions: Homo sapiens
Procedure, shortened: as §2

U-251 = experiment: Evaluated for the inhibitory concentration required to cause growth inhibition of U251 cell line of central nervous system (CNS) using the MTT Cytotoxicity Assay; assay type: functional, cell-based; conditions: Homo sapiens
Procedure, shortened: as §3

[3] = Evaluated in vivo for antineoplastic activity against LX-1 Lung small cell carcinoma tumor xenograft in nude mice after administering intra peritoneally 3 injections at a dose of 100 mg/kg; assay type: functional, Homo sapiens
Procedure, shortened: as §1

P388 [4] = experiment: Evaluated in vivo for antineoplastic activity against P388 murine leukemia tumor […] after administering intra peritoneal injection at a dose of 200 mg/kg.; assay type: functional, Mus musculus
Procedure, shortened: (§4)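 P388 leukemia-bearing mice, run through the NCI Developmental Therapeutics Program. Compound given ip once daily on 5 consecutive days. Activity read out as % T/C.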

LOX IMVI = experiment: Evaluated for the inhibitory concentration required to cause growth inhibition of LOX melanoma cell line using the MTT Cytotoxicity Assay; assay type: functional, cell-based; conditions: Homo sapiens
Procedure, shortened: as §2

RPMI-7951 = experiment: Evaluated for the inhibitory concentration required to cause growth inhibition of RPMI7951 melanoma cell line using the MTT Cytotoxicity Assay; assay type: functional, cell-based; conditions: Homo sapiens
Procedure, shortened: as §2

A498 = experiment: Evaluated for the inhibitory concentration required to cause growth inhibition of A498Rem- renal cell line using the MTT Cytotoxicity Assay; assay type: functional, cell-based; conditions: Homo sapiens
Procedure, shortened: as §2

NCI-H125 = experiment: Evaluated for the inhibitory concentration required to cause growth inhibition of H125 cell line of lung using the Microculture Tetrazolium (MTT) Cytotoxicity Assay; assay type: functional, cell-based; conditions: Homo sapiens
Procedure, shortened: as §2

NCI-H23 = experiment: Evaluated for the inhibitory concentration required to cause growth inhibition of H23 cell line of lung using the Microculture Tetrazolium (MTT) Cytotoxicity Assay; assay type: functional, cell-based; conditions: Homo sapiens
Procedure, shortened: as §2

HOS-TE85 = experiment: Evaluated for the inhibitory concentration required to cause growth inhibition of TE85Mer+ sarcoma cell line using the MTT Cytotoxicity Assay; assay type: functional, cell-based; conditions: Homo sapiens
Procedure, shortened: as §2

NCI/ADR-RES = experiment: Evaluated for the inhibitory concentration required to cause growth inhibition of MCF-7ADR breast cell line using the MTT Cytotoxicity Assay; assay type: functional, cell-based; conditions: Homo sapiens
Procedure, shortened: as §2

A-427 = experiment: Evaluated for the inhibitory concentration required to cause growth inhibition of A427Mer- cell line of lung using the MTT Cytotoxicity Assay; assay type: functional, cell-based; conditions: Homo sapiens
Procedure, shortened: as §2

TE-671 = experiment: Evaluated for the inhibitory concentration required to cause growth inhibition of TE-671 cell line of central nervous system (CNS)using the MTT Cytotoxicity Assay; assay type: functional, cell-based; conditions: Homo sapiens
Procedure, shortened: as §2

MX1 [5] = experiment: Evaluated in vivo for antineoplastic activity against MX-1 mammary carcinoma tumor xenograft in nude mice after administering intra peritoneally 3 injections at a dose of 200 mg/kg; assay type: functional, Homo sapiens
Procedure, shortened: as §1

MX1 [6] = experiment: Evaluated in vivo for antineoplastic activity against MX-1 mammary carcinoma tumor xenograft in nude mice after administering intra peritoneally 3 injections at a dose of 100 mg/kg; assay type: functional, Homo sapiens
Procedure, shortened: as §1

[7] = Evaluated in vivo for antineoplastic activity against LOX melanoma amelanotic tumor xenograft in nude mice after administering intra peritoneally 3 injections at a dose of 100 mg/kg; assay type: functional, Homo sapiens
Procedure, shortened: as §1

NCI-H460 = experiment: Evaluated for the inhibitory concentration required to cause growth inhibition of H460 cell line of lung using the Microculture Tetrazolium (MTT) Cytotoxicity Assay; assay type: functional, cell-based; conditions: Homo sapiens
Procedure, shortened: as §2

NCI-H322M = experiment: Evaluated for the inhibitory concentration required to cause growth inhibition of H322M cell line of lung using the Microculture Tetrazolium (MTT) Cytotoxicity Assay; assay type: functional, cell-based; conditions: Homo sapiens
Procedure, shortened: as §2

[8] = Evaluated in vivo for antineoplastic activity against LOX melanoma amelanotic tumor xenograft in nude mice after administering intra peritoneally 3 injections at a dose of 400 mg/kg; assay type: functional, Homo sapiens
Procedure, shortened: as §1

[9] = Evaluated in vivo for antineoplastic activity against LOX melanoma amelanotic tumor xenograft in nude mice after administering intra peritoneally 3 injections at a dose of 800 mg/kg; assay type: functional, Homo sapiens
Procedure, shortened: as §1

SK-MEL-5 = experiment: Evaluated for the inhibitory concentration required to cause growth inhibition of SK-MEL-5 melanoma cell line using the MTT Cytotoxicity Assay; assay type: functional, cell-based; conditions: Homo sapiens
Procedure, shortened: as §2

NCI-H358 = experiment: Evaluated for the inhibitory concentration required to cause growth inhibition of H358M cell line of lung using the Microculture Tetrazolium (MTT) Cytotoxicity Assay; assay type: functional, cell-based; conditions: Homo sapiens
Procedure, shortened: as §2

[10] = Evaluated in vivo for antineoplastic activity against LOX melanoma amelanotic tumor xenograft in nude mice after administering intra peritoneally 3 injections at a dose of 200 mg/kg; assay type: functional, Homo sapiens
Procedure, shortened: as §1

P388 [11] = experiment: Evaluated in vivo for antineoplastic activity against P388 murine leukemia tumor […] after administering intra peritoneal injection at a dose of 100 mg/kg.; assay type: functional, Mus musculus
Procedure, shortened: as §4

P388 [12] = experiment: Evaluated in vivo for antineoplastic activity against P388 murine leukemia tumor […] after administering intra peritoneal injection at a dose of 50 mg/kg.; assay type: functional, Mus musculus
Procedure, shortened: as §4

[13] = Evaluated in vivo for antineoplastic activity against LX-1 Lung small cell carcinoma tumor xenograft in nude mice after administering intra peritoneally 3 injections at a dose of 200 mg/kg; assay type: functional, Homo sapiens
Procedure, shortened: as §1

OVCAR-3 = experiment: Evaluated for the inhibitory concentration required to cause growth inhibition of OVCAR-3 ovarian cell line using the MTT Cytotoxicity Assay; assay type: functional, cell-based; conditions: Homo sapiens
Procedure, shortened: as §2

CNC(=O)N(C)/N=N\CCCl
IC50 (NCI-H522 (Homo sapiens)): 13 µM
T/C (MX1 [1]): -76%
IC50 (DOD-1): 21 µM
IC50 (A549): 26 µM
IC50 (WiDr): 14 µM
IC50 (Malme-3M): 28 µM
IC50 (CCD 19Lu): 60 µM
IC50 (OVCAR-4): 20 µM
IC50 (A 172): 27 µM
IC50 (MCF7): 14 µM
IC50 [2]: 47 µM
IC50 (A673): 35 µM
IC50 (A704): 35 µM
IC50 (U-251): 30 µM
T/C [3]: -19%
T/C (P388 [4]): 297%
IC50 (LOX IMVI): 10 µM
IC50 (RPMI-7951): 18 µM
IC50 (A498): 20 µM
IC50 (NCI-H125): 45 µM
IC50 (NCI-H23): 18 µM
IC50 (HOS-TE85): 26 µM
IC50 (NCI/ADR-RES): 17 µM
IC50 (A-427): 18 µM
IC50 (TE-671): 55 µM
T/C (MX1 [5]): 1%
T/C (MX1 [6]): 15%
T/C [7]: 201%
IC50 (NCI-H460): 60 µM
IC50 (NCI-H322M): 37 µM
T/C [8]: 309%
T/C [9]: 309%
IC50 (SK-MEL-5): 13 µM
IC50 (NCI-H358): 60 µM
T/C [10]: 309%
T/C (P388 [11]): 196%
T/C (P388 [12]): 175%
T/C [13]: -66%
IC50 (OVCAR-3): 20 µM
